Only a selection was taken, and hits are over-represented in it overall.
Insulin prom act – TRM-6 insulin promoter activation; TRM-6 cells, insulin promoter eGFP reporter, imaging; plate-scaled: unstimulated 0, stimulated control 100; hit rate 0.81% among 130,000; activation, % at 2 µM;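 active = activation at 2 µM above a set limit, confirmed on inspection of the cell images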;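 also: share of cells whose green reporter signal exceeds an intensity cutoff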
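Material: Human fetal islet-derived TRM-6 cells with tamoxifen-inducible insulin promoter–eGFP reporter | Medium: Low-glucose (5.5 mM) medium with tamoxifen | Probe or stimulus: Tamoxifen inducer, 0.75 µM, in seeding medium | Schedule: Tamoxifen pre-incubation 15 h overnight, then compound exposure 48 h at 37 °C | Detection: High-content imaging of fixed cells with Hoechst nuclear stain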
* = called active by the depositor; [ ] = dose if it differs, or a comment.

Results for COC(=O)c1c(C)oc2ccc(NS(=O)(=O)c3cc(OC)ccc3OC)cc12 ?
Insulin prom act: -81.2

How did COc1ccccc1NC(=O)C1=C(C)Nc2nnnn2C1c1ccncc1 (stereo unspecified) do in these assays?
Insulin prom act: -7.7

How did NC(=O)C1(N2CCCCC2)CCN(CC(=O)Nc2ccccc2-c2ccccc2)CC1 do in these assays?
Insulin prom act: 105.9

Results for Cc1ccccc1Nc1ncccc1C(=O)N1CCOCC1 ?
Insulin prom act: 0.0

What do the screens show for `O=C(NNc1cccc(Cl)n1)c1ccc(Cl)cc1Cl`?
Insulin prom act: 8.8

Results for CCc1ccccc1N(CC(=O)NCc1ccco1)C(=O)c1snc(C(N)=O)c1N ?
Insulin prom act: 163.6*

How did N=c1c2c(-c3ccccc3)c(-c3ccccc3)n(Cc3ccco3)c2ncn1CCO do in these assays?
Insulin prom act: 326.7

What do the screens show for `CNS(=O)(=O)c1ccc(OC)c(-c2nnc3c4ccccc4c(C)nn23)c1`?
Insulin prom act: -7.3

How did S=C(NCc1ccncc1)NC1CCCCC1 do in these assays?
Insulin prom act: 5.9

Results for CCCCC(=O)Nc1nc2ccc(C(=O)OC)cc2s1 ?
Insulin prom act: 0.0

Results for CCOC(=O)c1c(NC(=O)CN2C(=O)NC(C)(c3ccccc3)C2=O)sc(C)c1C (stereo unspecified) ?
Insulin prom act: 0.0

Results for Cc1nn(C(C)c2n[nH]c(=S)n2-c2cccc(Cl)c2)c(C)c1[N+](=O)[O-] (stereo unspecified) ?
Insulin prom act: 200.0

Results for CCOC(=O)c1c(NC(=O)CN2CCOCC2)sc(C(=O)NC)c1C ?
Insulin prom act: -7.2

Results for O=S(=O)(NCC1CCCO1)c1cccc(S(=O)(=O)N2CCCC2)c1 (stereo unspecified) ?
Insulin prom act: 0.0

What do the screens show for `Cc1cc(NC(=O)c2ccc(S(=O)(=O)N(C)C)cc2)no1`?
Insulin prom act: 7.7

What do the screens show for `Cc1sc2nc(CSCC(=O)N(CCC#N)c3ccccc3)[nH]c(=O)c2c1C`?
Insulin prom act: 107.1

What do the screens show for `CCC(C)(C(=O)NC1CCCCC1)N(Cc1cccs1)C(=O)c1ccccn1` (stereo unspecified)?
Insulin prom act: 106.7

What do the screens show for `CCCN1C(=O)c2ccc(C(=O)NCc3ccco3)cc2C1=O`?
Insulin prom act: -42.9

Results for O=C(CCn1c(=O)oc2ccccc21)N1CCN(c2ccccc2Cl)CC1 ?
Insulin prom act: 127.6

What do the screens show for `Cc1cc(C(F)(F)F)nc(SCC(=O)Nc2ccccc2)n1`?
Insulin prom act: 375.7

What do the screens show for `O=C(C1CC=CCC1)N1CCN(C(=O)C2CC=CCC2)CC1` (stereo unspecified)?
Insulin prom act: 381.3

How did COc1ccc(CCNC(=O)c2ccc(-c3ccc([N+](=O)[O-])cc3Cl)o2)cc1 do in these assays?
Insulin prom act: -100.0

Results for O=S1(=O)C=C(Sc2nnc(-c3ccccc3)o2)c2ccccc21 ?
Insulin prom act: 270.4*

What do the screens show for `CCOC(=O)c1nn(-c2cccc(C)c2)c2nnc(Cc3ccc(C)cc3)c(=O)n12`?
Insulin prom act: 4.8

Results for Cc1ncc(CSc2nnnn2-c2ccccc2)c(N)n1 ?
Insulin prom act: 218.8

How did CSc1nn2c(C)c(C)c(C)nc2c1C#N do in these assays?
Insulin prom act: 322.2*

Results for O=C(c1ccco1)N1CCN(S(=O)(=O)c2cccs2)CC1 ?
Insulin prom act: -76.7

Results for CCOC(=O)c1c(NC(=O)CSc2nnnn2-c2ccc(OC)cc2)sc(C)c1C ?
Insulin prom act: -6.7

How did Cc1cccc(OCc2nnc(NC(=O)c3cccs3)s2)c1 do in these assays?
Insulin prom act: 5.6

How did CS(=O)(=O)N(CC(=O)N1CCN(c2ccc(F)cc2)CC1)c1ccc(F)c(Cl)c1 do in these assays?
Insulin prom act: 0.0

How did O=C(CCc1nc2ccccc2[nH]c1=O)OCC(=O)c1cccc2ccccc12 do in these assays?
Insulin prom act: 82.9*

What do the screens show for `O=[N+]([O-])c1ccc(N/N=C2\CC3CC=CC23)cc1` (stereo unspecified)?
Insulin prom act: 0.0

Results for O=C(N/N=C1\CC2CC=CC12)c1ccc(O)cc1 (stereo unspecified) ?
Insulin prom act: 406.7*

How did COc1cc(N2CCCC2)c(OC)cc1/C=C1/NC(=S)NC1=O do in these assays?
Insulin prom act: 153.8

What do the screens show for `COc1ccc(-c2nc(=S)c3c([nH]2)Oc2ccc(C)cc2C3)cc1O`?
Insulin prom act: 3.7

How did COc1ccc(CCn2c(-n3nc(C)cc3C)nc3c2c(=O)[nH]c(=O)n3C)cc1 do in these assays?
Insulin prom act: -5.3

Results for Cc1[nH]c2ccccc2c1-c1csc(NC(=O)CN2CCOCC2)n1 ?
Insulin prom act: -5.3

What do the screens show for `CCCCNC(=O)[C@H](Cc1c[nH]c2ccccc12)NC(=O)c1ccccc1Cl`?
Insulin prom act: 109.1

What do the screens show for `CC(C)(C)c1c(Cl)c(O)c(-c2ccccc2)c(=O)n1-c1ccccc1`?
Insulin prom act: 5.6

What do the screens show for `COc1ccc(Cn2nnnc2CN2CCC(O)(c3ccc(F)cc3)CC2)cc1`?
Insulin prom act: 7.1

How did CCOC(=O)c1cccc(NC(=O)c2cccnc2)c1 do in these assays?
Insulin prom act: 9.1

What do the screens show for `CC1=CC(C)(C)N(C(=O)CSc2nncn2C)c2ccccc21`?
Insulin prom act: 630.8*

What do the screens show for `O=C(Nc1cccc(C(F)(F)F)c1)C12CC3CC(CC(C3)C1)C2`?
Insulin prom act: 4.8

Results for O=C(CNCCC1=CCCCC1)Nc1ccccc1N1CCCCC1 ?
Insulin prom act: 0.0

What do the screens show for `CCOC(=O)/C(C#N)=C\c1ccc(OCC(=O)Nc2ccc(C)cc2C)c(OC)c1`?
Insulin prom act: 8.3

What do the screens show for `CCC(CC)C(=O)Nc1cccc(C(=O)Nc2nccs2)c1`?
Insulin prom act: 75.7*

Results for Cc1sc(NC(=O)c2ccccc2F)c(CN2CCCCC2)c1C ?
Insulin prom act: 484.6*

What do the screens show for `Cc1cc(C)c(-c2c(O)c3cnn(-c4ccccc4)c3[nH]c2=O)c(C)c1`?
Insulin prom act: -66.7

How did Cc1[nH]c2ccc(F)cc2c1CCN(Cc1ccco1)C(=S)NC(C)(C)C do in these assays?
Insulin prom act: 347.1*

What do the screens show for `N=c1n(Cc2ccccc2)c2ccccc2n1CC(O)c1ccco1` (stereo unspecified)?
Insulin prom act: 0.0

Results for Cc1ccc(-n2cc(CNCCc3ncc(C)[nH]3)c(-c3ccc(F)cc3)n2)cc1 ?
Insulin prom act: 7.3

Results for Cc1cc(NCCN2CCCCC2)n2c(nc3ccccc32)c1C#N ?
Insulin prom act: 5.3

How did CC1(C)CC(=O)C(N=Nc2cc3c(cc2[N+](=O)[O-])OCCO3)=C(O)C1 do in these assays?
Insulin prom act: 8.3

What do the screens show for `Cn1nnnc1SCSc1nnnn1C`?
Insulin prom act: 625.0*

How did CCC(C)(C(=O)NC1CCCC1)N(Cc1cccs1)C(=O)Cc1cccs1 (stereo unspecified) do in these assays?
Insulin prom act: 82.8*

How did CCC(C)(C(=O)NC1CCCC1)N(C)C(=O)Cc1c[nH]c2ccccc12 (stereo unspecified) do in these assays?
Insulin prom act: 0.0

How did CCOC(=O)c1cc([N+](=O)[O-])c([N+](=O)[O-])cc1NC(C)=O do in these assays?
Insulin prom act: 3.4

What do the screens show for `COc1cccc(NC(=O)CN(c2cccc(F)c2)S(C)(=O)=O)c1`?
Insulin prom act: 443.8*

What do the screens show for `CCn1c(SCc2nc3ccccc3[nH]2)nnc1-c1cccs1`?
Insulin prom act: -5.9

Results for O=C(NCc1ccco1)C(c1ccccc1)N(Cc1ccccc1)C(=O)Cn1nnc2ccccc21 (stereo unspecified) ?
Insulin prom act: 64.3

What do the screens show for `CN1CCN(C2=CC3=CC(=C(C#N)C#N)CCC3CC2)CC1` (stereo unspecified)?
Insulin prom act: 640.7*

What do the screens show for `O=C(/C=C/c1ccc(OC2CSC2)cc1)c1ccc(Cl)cc1`?
Insulin prom act: 3.8

Screening data deposited in PubChem BioAssay by Columbia University Molecular Screening Center.
